Measurements published in PMC3181111 (ACS chemical neuroscience, 2011).

Test system: male C57BL/6J mice
Assay: Mouse tail suspension test
Type: in vivo
Settings: 30 minutes, vs water vehicle
Summary of the method: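 Mice suspended by the tail with adhesive tape from a metal bar 30 cm high. Drugs given i.p. 30 min before testing. Reference inhibitors were in sterile water; test compounds were in DMSO at 2% (0.01 mL/g) or 100% (0.002 mL/g). Immobility time was scored by a blinded observer from 6-min video, n = 7–9, with one-way ANOVA and Tukey posthoc.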

Row | SMILES | Immobility time in tail suspension test (10 mg/kg i.p.) | Immobility time in tail suspension test (3 mg/kg i.p.)
1 | COCCCC/C(=N\OCCN)c1ccc(C(F)(F)F)cc1 [fluvoxamine] | decreased immobility times | –
2 | CNCCCN1c2ccccc2CCc2ccccc21 [desipramine] | – | decreased immobility times
